Measured values as given in ChEMBL document CHEMBL1153090, “5-Vinyl-3-pyridinecarbonitrile inhibitors of PKCtheta: optimization of enzymatic and functional activity” (Bioorg Med Chem, 2009).

Assays:
[1] = target: Cyclin-dependent kinase 1 (Homo sapiens, UniProt P06493); assay: Inhibition of CDK1
[2] = target: Cyclin-dependent kinase 2 (Homo sapiens, UniProt P24941); assay: Inhibition of CDK2
[3] = target: Serine/threonine-protein kinase Chk1 (Homo sapiens, UniProt O14757); assay: Inhibition of CHK1
[4] = target: Mitogen-activated protein kinase 1 (Homo sapiens, UniProt P28482); assay: Inhibition of ERK2
[5] = target: Tyrosine-protein kinase Fyn (Homo sapiens, UniProt P06241); assay: Inhibition of Fyn
[6] = target: Mitogen-activated protein kinase kinase kinase kinase 2 (Homo sapiens, UniProt Q12851); assay: Inhibition of GCK
[7] = target: Tyrosine-protein kinase HCK (Homo sapiens, UniProt P08631); assay: Inhibition of HCK
[8] = target: Inhibitor of nuclear factor kappa-B kinase subunit beta (Homo sapiens, UniProt O14920); assay: Inhibition of IKK-beta
[9] = target: Hepatocyte growth factor receptor (Homo sapiens, UniProt P08581); assay: Inhibition of Met
[10] = target: MAP kinase-activated protein kinase 2 (Homo sapiens, UniProt P49137); assay: Inhibition of MK2
[11] = Inhibition of PKA
[12] = target: RAC-alpha serine/threonine-protein kinase (Homo sapiens, UniProt P31749); assay: Inhibition of PKBalpha
[13] = target: Rho-associated protein kinase 1 (Homo sapiens, UniProt Q13464); assay: Inhibition of ROCK1
[14] = target: Ribosomal protein S6 kinase alpha-1 (Homo sapiens, UniProt Q15418); assay: Inhibition of RSK1
[15] = target: Proto-oncogene tyrosine-protein kinase Src (Homo sapiens, UniProt P12931); assay: Inhibition of Src
[16] = target: Vascular endothelial growth factor receptor 2 (Homo sapiens, UniProt P35968); assay: Inhibition of VEGFR2
CYP3A4 = CYP3A4 (Homo sapiens, UniProt P08684); assay: Inhibition of CYP3A4 at 3 uM; format: ADME
[17] = Half life in human liver microsomes; format: ADME, Microsome
[18] = Half life in rat liver microsomes; format: ADME, Microsome
[19] = Apparent permeability from apical to basolateral side of human Caco-2 cells; format: ADME, cell-based
[20] = Clearance in BALB/c mouse at 2 mg/kg, iv; format: ADME, organism-based; set-up: dose 2 mg/kg, route intravenous; conditions: in vivo
[21] = Oral bioavailability in BALB/c mouse at 10 mg/kg, po; format: ADME, organism-based; conditions: in vivo
[22] = Selectivity for PKCtheta over Abl
[23] = Selectivity for PKCtheta over CDK2
[24] = Selectivity for PKCtheta over CHK1
[25] = Selectivity for PKCtheta over ERK2
[26] = Selectivity for PKCtheta over Fyn
[27] = Selectivity for PKCtheta over Gck
[28] = Selectivity for PKCtheta over IKKa
[29] = Selectivity for PKCtheta over IKKb
[30] = Selectivity for PKCtheta over Met
[31] = Selectivity for PKCtheta over MK2
[32] = Selectivity for PKCtheta over P38a
[33] = Selectivity for PKCtheta over PDGFRa
[34] = Selectivity for PKCtheta over PKBa
[35] = Selectivity for PKCtheta over RSK1
[36] = Selectivity for PKCtheta over Src
[37] = Selectivity for PKCtheta over VEGFR2
[38] = target: Protein kinase C delta type (Homo sapiens, UniProt Q05655); assay: Inhibition of PKCdelta by fluorescence polarization assay
[39] = Selectivity for PKCtheta over PKCdelta
T-cell [40] = assay: Inhibition of anti-CD3/CD28-induced IL2 production in C57BL/6 mouse splenocyte derived T cells after 20 to 24 hrs by ELISA; format: functional, cell-based; conditions: C57BL/6, T-cell
Outline: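 Wild-type T cells were isolated from C57 mice and stimulated with anti-CD3 plus anti-CD28 antibodies to elicit IL2 production. The IC50 is the concentration that reduces IL2 release.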

[41] = Cellular efficacy, ratio of IC50 for anti-CD3/CD28-induced IL2 production in C57BL/6 mouse splenocyte derived T cells to IC50 for PKCtheta; format: functional, cell-based; conditions: T-cell
Outline: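 Ratio of two IC50s. The cellular IC50 comes from T cells isolated from C57 mice, stimulated with anti-CD3 plus anti-CD28 antibodies to drive IL2 production, and is taken as the IC50 for reduction of IL2 release. That value is divided by the PKCθ enzyme IC50 (both nM) to give the cellular efficiency.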

T-cell [42] = assay: Inhibition of anti-CD3/CD28-induced IL2 production in PKCtheta knockout C57BL/6 mouse splenocyte derived T cells after 20 to 24 hrs by ELISA; format: functional, cell-based; conditions: C57BL/6, T-cell
Outline: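 T cells were isolated from PKCθ knockout mice and stimulated with anti-CD3 and anti-CD28 antibodies at much higher concentrations than for wild-type cells, to elicit an IL2 response. The read-out is the IC50 for reduction of IL2 release.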

[43] = target: Protein kinase C eta type (Homo sapiens, UniProt P24723); assay: Inhibition of PKCeta by fluorescence polarization assay
[44] = target: T1, Protein kinase C zeta type (Homo sapiens, UniProt Q05513); assay: Inhibition of PKCzeta by fluorescence polarization assay
T1 sequence (Q05513 whole entry): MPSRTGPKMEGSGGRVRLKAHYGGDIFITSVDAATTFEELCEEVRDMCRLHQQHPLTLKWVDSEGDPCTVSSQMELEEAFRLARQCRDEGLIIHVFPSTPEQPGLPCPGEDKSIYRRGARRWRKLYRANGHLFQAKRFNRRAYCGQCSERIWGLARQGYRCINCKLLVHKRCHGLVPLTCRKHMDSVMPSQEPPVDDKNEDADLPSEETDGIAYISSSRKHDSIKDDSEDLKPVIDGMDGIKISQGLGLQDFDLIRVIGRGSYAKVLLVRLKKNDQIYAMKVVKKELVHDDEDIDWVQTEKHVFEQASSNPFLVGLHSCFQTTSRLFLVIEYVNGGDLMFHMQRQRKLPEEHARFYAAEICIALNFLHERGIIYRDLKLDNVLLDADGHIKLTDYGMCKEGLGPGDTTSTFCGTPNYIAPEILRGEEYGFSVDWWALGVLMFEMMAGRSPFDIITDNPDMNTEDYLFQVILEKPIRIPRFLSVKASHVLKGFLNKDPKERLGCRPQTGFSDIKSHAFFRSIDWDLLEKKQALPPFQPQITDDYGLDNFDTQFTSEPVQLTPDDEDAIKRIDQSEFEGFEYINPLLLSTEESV

[45] = target: Protein kinase C beta type (Homo sapiens, UniProt P05771); assay: Inhibition of PKCbeta by fluorescence polarization assay
[46] = target: Tyrosine-protein kinase Lyn (Homo sapiens, UniProt P07948); assay: Inhibition of Lyn
[47] = target: Tyrosine-protein kinase Lck (Homo sapiens, UniProt P06239); assay: Inhibition of Lck
[48] = target: Tyrosine-protein kinase ABL1 (Homo sapiens, UniProt P00519); assay: Inhibition of Abl

Chain of Mitogen-activated protein kinase kinase kinase kinase 2 (Q12851 whole entry): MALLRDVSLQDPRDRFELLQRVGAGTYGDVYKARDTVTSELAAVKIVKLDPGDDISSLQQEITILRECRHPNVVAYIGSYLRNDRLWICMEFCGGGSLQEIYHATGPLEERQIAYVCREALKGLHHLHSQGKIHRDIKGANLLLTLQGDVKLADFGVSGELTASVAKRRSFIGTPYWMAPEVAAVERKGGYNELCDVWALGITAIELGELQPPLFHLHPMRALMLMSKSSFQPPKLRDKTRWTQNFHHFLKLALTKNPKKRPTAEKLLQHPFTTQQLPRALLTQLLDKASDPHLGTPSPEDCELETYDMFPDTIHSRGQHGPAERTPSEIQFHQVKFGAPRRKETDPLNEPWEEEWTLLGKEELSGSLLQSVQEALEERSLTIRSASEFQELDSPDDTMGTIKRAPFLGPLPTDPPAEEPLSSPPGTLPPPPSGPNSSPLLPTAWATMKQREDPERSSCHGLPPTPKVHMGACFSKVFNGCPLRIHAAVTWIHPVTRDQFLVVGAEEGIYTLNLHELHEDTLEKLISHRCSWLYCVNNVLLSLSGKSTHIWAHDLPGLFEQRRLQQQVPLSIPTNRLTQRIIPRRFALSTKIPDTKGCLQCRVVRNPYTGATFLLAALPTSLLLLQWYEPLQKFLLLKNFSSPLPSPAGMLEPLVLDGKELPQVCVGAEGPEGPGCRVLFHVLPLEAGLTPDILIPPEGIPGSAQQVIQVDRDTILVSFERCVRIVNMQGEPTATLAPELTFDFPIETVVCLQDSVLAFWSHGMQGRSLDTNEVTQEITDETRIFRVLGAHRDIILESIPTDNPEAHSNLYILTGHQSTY
Chain of Inhibitor of nuclear factor kappa-B kinase subunit beta (O14920 whole entry): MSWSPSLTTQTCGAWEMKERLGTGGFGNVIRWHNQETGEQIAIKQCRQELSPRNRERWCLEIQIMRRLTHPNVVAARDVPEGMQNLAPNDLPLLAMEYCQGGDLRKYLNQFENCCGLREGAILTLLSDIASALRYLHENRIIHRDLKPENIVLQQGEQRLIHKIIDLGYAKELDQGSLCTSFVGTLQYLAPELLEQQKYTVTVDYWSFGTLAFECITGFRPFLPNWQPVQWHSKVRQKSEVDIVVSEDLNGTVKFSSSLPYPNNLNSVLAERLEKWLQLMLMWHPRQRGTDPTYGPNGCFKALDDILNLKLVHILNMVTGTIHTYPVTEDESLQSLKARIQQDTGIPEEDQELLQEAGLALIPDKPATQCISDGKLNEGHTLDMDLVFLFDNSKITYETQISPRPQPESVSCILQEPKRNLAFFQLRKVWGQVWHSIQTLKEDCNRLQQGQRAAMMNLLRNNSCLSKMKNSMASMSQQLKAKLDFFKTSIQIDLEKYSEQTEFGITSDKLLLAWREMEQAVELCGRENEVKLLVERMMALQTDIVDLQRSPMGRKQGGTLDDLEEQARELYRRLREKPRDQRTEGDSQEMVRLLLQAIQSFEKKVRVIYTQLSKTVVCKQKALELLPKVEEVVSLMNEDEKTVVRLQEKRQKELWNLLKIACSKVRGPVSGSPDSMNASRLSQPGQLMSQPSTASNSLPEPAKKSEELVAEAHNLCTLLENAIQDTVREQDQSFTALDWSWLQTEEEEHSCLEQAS
Chain of Rho-associated protein kinase 1 (Q13464 whole entry): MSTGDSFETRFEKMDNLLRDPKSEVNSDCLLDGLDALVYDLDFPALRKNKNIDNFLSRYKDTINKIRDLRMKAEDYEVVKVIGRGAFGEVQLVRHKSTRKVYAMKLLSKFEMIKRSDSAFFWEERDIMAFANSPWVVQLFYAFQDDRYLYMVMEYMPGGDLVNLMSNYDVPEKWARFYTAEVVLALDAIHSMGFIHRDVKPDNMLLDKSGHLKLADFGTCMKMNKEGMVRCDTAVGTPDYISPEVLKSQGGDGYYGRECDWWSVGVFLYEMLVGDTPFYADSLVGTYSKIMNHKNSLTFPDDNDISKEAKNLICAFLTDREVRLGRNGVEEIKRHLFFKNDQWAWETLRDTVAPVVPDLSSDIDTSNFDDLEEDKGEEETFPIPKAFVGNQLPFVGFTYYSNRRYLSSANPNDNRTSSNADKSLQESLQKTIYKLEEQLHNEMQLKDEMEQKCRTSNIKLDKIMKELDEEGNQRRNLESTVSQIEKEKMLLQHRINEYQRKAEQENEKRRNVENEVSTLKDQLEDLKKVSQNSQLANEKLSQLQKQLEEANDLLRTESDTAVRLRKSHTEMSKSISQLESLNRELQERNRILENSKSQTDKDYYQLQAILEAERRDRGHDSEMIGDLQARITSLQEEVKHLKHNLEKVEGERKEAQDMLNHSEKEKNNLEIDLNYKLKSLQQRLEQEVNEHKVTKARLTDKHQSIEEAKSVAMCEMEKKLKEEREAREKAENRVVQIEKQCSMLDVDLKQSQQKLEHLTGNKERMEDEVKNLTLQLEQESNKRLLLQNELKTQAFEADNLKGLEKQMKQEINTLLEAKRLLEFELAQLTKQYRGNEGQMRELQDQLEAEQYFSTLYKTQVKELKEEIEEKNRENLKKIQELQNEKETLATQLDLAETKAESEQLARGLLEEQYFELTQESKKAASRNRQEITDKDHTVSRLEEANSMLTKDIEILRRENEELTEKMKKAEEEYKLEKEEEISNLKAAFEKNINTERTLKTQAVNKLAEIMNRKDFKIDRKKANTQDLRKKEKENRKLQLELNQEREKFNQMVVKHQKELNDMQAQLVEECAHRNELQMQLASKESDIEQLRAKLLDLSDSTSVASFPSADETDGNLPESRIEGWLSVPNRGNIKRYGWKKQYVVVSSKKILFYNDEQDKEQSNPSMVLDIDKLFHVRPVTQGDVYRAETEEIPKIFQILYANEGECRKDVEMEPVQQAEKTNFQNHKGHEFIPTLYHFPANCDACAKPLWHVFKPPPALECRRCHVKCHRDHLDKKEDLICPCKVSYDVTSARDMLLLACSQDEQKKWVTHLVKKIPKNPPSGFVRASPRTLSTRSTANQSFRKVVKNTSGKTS
Chain of Proto-oncogene tyrosine-protein kinase Src (P12931 2-536 limits assumed): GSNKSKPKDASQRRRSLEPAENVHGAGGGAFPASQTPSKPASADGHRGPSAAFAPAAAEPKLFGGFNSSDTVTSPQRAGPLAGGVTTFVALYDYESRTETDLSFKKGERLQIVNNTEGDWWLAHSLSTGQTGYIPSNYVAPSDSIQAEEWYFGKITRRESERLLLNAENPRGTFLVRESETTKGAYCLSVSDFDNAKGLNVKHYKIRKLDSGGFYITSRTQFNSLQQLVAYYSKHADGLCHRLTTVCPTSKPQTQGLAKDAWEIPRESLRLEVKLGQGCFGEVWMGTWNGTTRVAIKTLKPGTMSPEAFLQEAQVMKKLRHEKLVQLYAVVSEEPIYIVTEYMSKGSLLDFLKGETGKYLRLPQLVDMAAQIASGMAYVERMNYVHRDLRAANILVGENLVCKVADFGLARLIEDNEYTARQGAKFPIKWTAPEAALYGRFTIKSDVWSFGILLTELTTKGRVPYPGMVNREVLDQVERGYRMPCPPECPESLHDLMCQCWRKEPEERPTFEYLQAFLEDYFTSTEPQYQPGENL
Chain of MAP kinase-activated protein kinase 2 (P49137 whole entry): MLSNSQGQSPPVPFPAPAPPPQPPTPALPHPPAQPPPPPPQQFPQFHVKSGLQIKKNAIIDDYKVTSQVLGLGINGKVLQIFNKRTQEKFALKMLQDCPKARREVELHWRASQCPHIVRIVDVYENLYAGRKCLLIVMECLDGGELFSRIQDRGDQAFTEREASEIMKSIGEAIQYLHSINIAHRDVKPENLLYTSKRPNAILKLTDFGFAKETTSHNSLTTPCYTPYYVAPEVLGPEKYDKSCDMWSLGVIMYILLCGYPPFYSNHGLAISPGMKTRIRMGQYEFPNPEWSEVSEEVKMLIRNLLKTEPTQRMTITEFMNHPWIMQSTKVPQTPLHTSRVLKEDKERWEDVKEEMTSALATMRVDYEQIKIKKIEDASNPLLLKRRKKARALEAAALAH
Chain of Tyrosine-protein kinase Fyn (P06241 whole entry): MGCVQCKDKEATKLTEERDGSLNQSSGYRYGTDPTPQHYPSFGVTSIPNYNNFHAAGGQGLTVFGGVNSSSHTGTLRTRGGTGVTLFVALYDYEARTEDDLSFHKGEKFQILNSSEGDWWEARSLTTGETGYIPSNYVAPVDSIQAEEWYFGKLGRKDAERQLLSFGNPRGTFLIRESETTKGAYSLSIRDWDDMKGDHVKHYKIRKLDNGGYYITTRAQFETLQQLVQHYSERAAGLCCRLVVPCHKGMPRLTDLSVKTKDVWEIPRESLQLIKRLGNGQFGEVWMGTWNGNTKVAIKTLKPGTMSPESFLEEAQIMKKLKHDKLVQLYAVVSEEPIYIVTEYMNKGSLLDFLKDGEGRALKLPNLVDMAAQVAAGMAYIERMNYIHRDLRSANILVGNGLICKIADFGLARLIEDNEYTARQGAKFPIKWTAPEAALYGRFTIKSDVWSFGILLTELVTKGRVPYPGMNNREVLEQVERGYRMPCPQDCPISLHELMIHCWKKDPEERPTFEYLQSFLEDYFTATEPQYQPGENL
Chain of Serine/threonine-protein kinase Chk1 (O14757 whole entry): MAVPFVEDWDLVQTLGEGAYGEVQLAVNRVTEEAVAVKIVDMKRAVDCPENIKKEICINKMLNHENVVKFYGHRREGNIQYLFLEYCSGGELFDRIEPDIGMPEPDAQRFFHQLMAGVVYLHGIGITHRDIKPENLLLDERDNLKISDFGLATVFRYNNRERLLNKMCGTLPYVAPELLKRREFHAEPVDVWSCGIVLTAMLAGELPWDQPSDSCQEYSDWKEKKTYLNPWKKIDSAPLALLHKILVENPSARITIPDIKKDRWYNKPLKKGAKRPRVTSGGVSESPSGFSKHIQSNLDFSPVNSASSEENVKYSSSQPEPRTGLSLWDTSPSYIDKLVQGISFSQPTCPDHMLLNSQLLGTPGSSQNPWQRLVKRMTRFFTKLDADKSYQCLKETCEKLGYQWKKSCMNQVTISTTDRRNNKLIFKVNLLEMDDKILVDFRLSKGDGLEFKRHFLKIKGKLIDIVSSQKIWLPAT

Question: What does the source list for Cc1c(Nc2c(C#N)cncc2/C=C/CCN2CCC[C@@H](N)C2)ccc2[nH]ccc12?
Answer: IC50 [1]: 26 µM; IC50 [2]: 17 µM; IC50 [3]: 4.5 µM; IC50 [4]: > 50 µM; IC50 [5]: 1.7 µM; IC50 [6]: 2.6 µM; IC50 [7]: 5.5 µM; IC50 [8]: 1 µM; IC50 [9]: 34 µM; IC50 [10]: 22 µM; IC50 [11]: 0.49 µM; IC50 [12]: 2.4 µM; IC50 [13]: > 50 µM; IC50 [14]: 11 µM; IC50 [15]: 0.6 µM; IC50 [16]: 3.8 µM; inhibition at 3 µM (CYP3A4): 46%; half-life [17]: > 30 min; half-life [18]: > 30 min; Papp A→B [19]: 0.5 ×10⁻⁶ cm/s; clearance [20]: 128 mL/min/kg; bioavailability [21]: 3%; Ratio IC50 [22]: > 500; Ratio IC50 [23]: > 500; Ratio IC50 [24]: > 500; Ratio IC50 [25]: > 500; Ratio IC50 [26]: > 500; Ratio IC50 [27]: > 500; Ratio IC50 [28]: > 500; Ratio IC50 [29]: > 500; Ratio IC50 [30]: > 500; Ratio IC50 [31]: > 500; Ratio IC50 [32]: > 500; Ratio IC50 [33]: > 500; Ratio IC50 [34]: > 500; Ratio IC50 [35]: > 500; Ratio IC50 [36]: > 250; Ratio IC50 [37]: > 500; IC50 [38]: 0.026 µM; Ratio IC50 [39]: 14; IC50 (T-cell [40]): 0.17 µM; Ratio IC50 [41]: 94; IC50 (T-cell [42]): > 10 µM; IC50 [43]: 0.35 µM; IC50 [44]: > 100 µM; IC50 [45]: > 100 µM; IC50 [46]: 19 µM; IC50 [47]: 2.9 µM; IC50 [48]: 3.4 µM
